Screens: PubChem BioAssay, several laboratories
Rin1-Abl PPI inh: blocks binding of human Rin1 to Abl; TR-FRET Rin1/Abl binding, biochemical; inhibition, % at 7.35 µM; 0.4% of 360,000 active; AID 588664; in the data active = inhibition above about 5%, passing the limit was not always enough
HNF4A DNA FP: change in binding of human HNF4 alpha to DNA; HNF4a-FITC DNA binding, fluorescence polarization, 1 h; activity change, % at 10 µM; 0.3% of 360,000 active; in the data active = activity change above about 30%, passing the limit was not always enough
Neddylation inh: blocks human cullin neddylation | TR-FRET cullin neddylation, biochemical | 0.58% of 360,000 active | AID 651699 | inhibition, % at 25 µM | P61081+Q13564; in the data active = inhibition above about 36%
CSN inh: blocks human CSN-mediated cullin deneddylation; Purified CSN, SCF-Nedd8-OG deneddylation, fluorescence polarization; inhibition, % at 12.5 µM; 0.38% of 360,000 active;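 active = pattern-corrected inhibition above about 35%, with an unprinted fluorescence ratio check between 0.5 and 1.5, limit read from the data, passing the limit was not always enough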;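 note: 0% = enzyme with substrate and 100% = substrate without enzyme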
Target sequence (Q92905 whole entry, looked up, one chain of several): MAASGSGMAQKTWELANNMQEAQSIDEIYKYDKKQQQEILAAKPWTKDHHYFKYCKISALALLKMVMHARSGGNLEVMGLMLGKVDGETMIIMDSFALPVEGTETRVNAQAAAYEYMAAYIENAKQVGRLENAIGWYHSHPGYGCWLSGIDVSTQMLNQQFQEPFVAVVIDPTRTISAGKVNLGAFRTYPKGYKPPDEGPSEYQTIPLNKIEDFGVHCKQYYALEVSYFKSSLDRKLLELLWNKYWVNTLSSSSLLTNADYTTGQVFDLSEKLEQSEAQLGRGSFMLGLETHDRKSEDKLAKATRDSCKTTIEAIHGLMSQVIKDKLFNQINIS
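Detection – fluorescence polarization · System – HEK293T-derived human Csn5 enzyme · Controls – substrate-only high control, full reaction low control · Timing – 90 min, room temperature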
TPT1 inh: C. albicans TPT1 enzyme inhibition; 0.81% of 300,000 active; inhibition, % at 5 µM; recombinant caTPT1, FP RNA substrate dephosphorylation;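 active = inhibition above the mean of all tested compounds plus 3 SD, set per screening campaign, cut at about 24% in these data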;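 note: plate controls were DMSO alone for no effect and ferristatin control at 100 nM for full effect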
Rpn11 inh: inhibitors of human proteasome Rpn11; O00487; inhibition, % at 20 µM; human 26S proteasome, Ub4-pepOG fluorescence polarization; 20S core pre-blocked with epoxomicin; 0.59% of 360,000 active;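 active = inhibition at 20 µM, scaled to each plate's controls, above about 33%, limit read from the data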
Rin1-Abl confirm: Rin1-Abl interaction inhibition confirmation; shares compounds with Rin1-Abl PPI inh; TR-FRET Rin1-Abl binding, purified proteins; inhibition, % at 7.35 µM; 49% of 1,300 active; in the data active = inhibition above about 6.5%
GFP quench-1: counter-screen for Rin1-Abl inhibitors: GFP fluorescence quenchers. shares compounds with Rin1-Abl PPI inh. inhibitors/quenchers counterscreen. inhibition, % at 6.75 µM. 8.5% of 1,300 active. AID 602125; in the data active = inhibition above about 6.5%;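 note: ABL1-eGFP fusion protein alone without its partner RIN1-SBP; 0% = protein with vehicle and 100% = wells lacking protein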
GFP quench dose: quenches GFP in dose response, Rin1-Abl counter-screen. shares compounds with Rin1-Abl PPI inh. GFP fluorescence interference/quenching counterscreen. IC50, µM. 230 tested, under 10 active;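 note: ABL1-eGFP fusion protein alone without its RIN1 binding partner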
GFP quench-2: counter-screen for Rin1-Abl interaction inhibitors: GFP fluorescence quenching; 25 tested, under 10 active; shares compounds with Rin1-Abl PPI inh; AID 602397; GFP fluorescence quenching counterscreen, biochemical; IC50, µM
An asterisk follows results filed as active; / = not tested or not shown. In the library only some 2.4% were active in any assay of this set; here they are far more common. Unless noted, the rule behind the calls is not given here.

SMILES	Rin1-Abl PPI inh	HNF4A DNA FP	Neddylation inh	CSN inh	TPT1 inh	Rpn11 inh	Rin1-Abl confirm	GFP quench-1	others
Cc1ccc(OCCNC(=O)Cn2cnc3c(=O)n(C)c(=O)n(C)c32)cc1C	10*	3	-8	2	1	-4	0	-3
COc1ccc2oc(C(=O)NCC(c3ccco3)N(C)C)c(C)c2c1 (stereo not drawn)	40*	-1	50*	2	1	0	45*	2	GFP quench dose=>68;GFP quench-2=>68
CCC(=O)NC(c1ccc(C)cc1)c1ccc2cccnc2c1O (stereo not drawn)	11*	-5	5	-2	0	12	6.8*	2
COc1ccc(/C=N\NC(=O)c2cc(O)c(O)c(O)c2)cc1CN1CCN(c2ccc(F)cc2)CC1	53*	-9	-17	-9	2	-4	50*	11*
CCN1C(=O)CC(n2c(C)nc3ccccc32)C1=O (stereo not drawn)	7.9*	-1	-6	-5	0	-1	-1	-1
COc1ccc(N2CCN(C(=O)CSc3nnc(NC(=O)C4CCC4)s3)CC2)cc1	-1	0	-4	7	0	6	/	/
COc1ccc(C)cc1S(=O)(=O)n1nc(C)cc1C	8.4*	3	-2	-2	0	-4	-3	2
NC(=O)CC(NC(=O)Cc1ccc(Br)cc1)c1ccc(NC2CCCCCCC2)c([N+](=O)[O-])c1 (stereo not drawn)	1	44	-33	28	/	/	/	/
O=C(c1ccccc1)N(CCN1CCOCC1)C1(C(=O)Nc2ccccc2)CCCCC1	8.5*	-2	0	9	-7	-2	-1	0
COc1ccc(/C=N/n2c(COc3ccccc3)n[nH]c2=S)cc1OC	0	-4	-7	5	0	4	/	/
O=C(CCCN1C(=O)C(c2ccccc2)Oc2cccnc21)Nc1ccccc1Cl (stereo not drawn)	0	-1	0	1	-2	-5	/	/
CCN(CC(=O)Nc1c(F)cccc1F)C(=O)C1CCCN(C(=O)c2ccc(Cl)cc2)C1 (stereo not drawn)	-2	-1	-2	-1	5	-9	/	/
COc1ccccc1CN1CCC(CNS(=O)(=O)c2cc(-c3cc(C)no3)ccc2OC)CC1	12*	1	-1	0	1	1	1	0
COc1ccc(CCCc2nnc(SCC(=O)Nc3nccs3)n2C)cc1C	8.4*	-1	-1	3	1	1	5	3
O=C(COc1ccccc1C(=O)NCc1ccncc1)Nc1ccc(Br)cc1	0	-5	2	6	0	1	/	/
O=C1CN(C(=O)COc2ccccc2)CCN1	8.5*	-3	-13	1	-3	-25	0	-1
c1ccc(NC2=Nc3cccc4cccc2c34)cc1	-2	6	-24	10	14	27	/	/
N#Cc1ccc(COC(=O)CN2C(=O)NC3(CCCC3)C2=O)cc1	2	0	9	-1	/	-3	/	/
CSc1ccc(NC(=O)N2CCC(C(=O)c3ccc(F)cc3)CC2)cc1	7.4*	5	0	0	3	3	-1	0
CN(C)c1ccc(-c2cc(O)c3ncccc3c2)cc1	-3	2	18	0	/	0	/	/
Cc1ccccc1NC(=S)N(CCCN1CCOCC1)Cc1cccnc1	3	-2	-4	0	1	-2	/	/
CN1CCN(c2ccc(CNC(=O)C3Cc4c(-c5cccc(F)c5)ccnc4O3)cc2)CC1 (stereo not drawn)	6.5*	-4	1	5	/	-8	5	1
